≈ marks a conversion by molar mass, not a printed value.
What was measured:
MCF7 [1] = experiment: Effect on hydrogen peroxide level in human MCF7 cells assessed per mg protein at 2 ug/ml by Wolf's method after 24 hrs (reference value: 12.50 +/- 1.54 nmol/mg of protein); assay type: functional
MCF7 [2] = experiment: Effect on hydrogen peroxide level in human MCF7 cells assessed per mg protein at 5 ug/ml by Wolf's method after 24 hrs (reference value: 12.50 +/- 1.54 nmol/mg of protein); assay type: functional
MCF7 [3] = experiment: Effect on hydrogen peroxide level in human MCF7 cells assessed per mg protein at 10 ug/ml by Wolf's method after 24 hrs (reference value: 12.50 +/- 1.54 nmol/mg of protein); assay type: functional
MCF7 [4] = experiment: Effect on hydrogen peroxide level in human MCF7 cells assessed per mg protein at 20 ug/ml by Wolf's method after 24 hrs (reference value: 12.50 +/- 1.54 nmol/mg of protein); assay type: functional
MCF7 [5] = experiment: Decrease in CAT level in human MCF7 cells; assay type: functional, cell-based
MCF7 [6] = experiment: Decrease in glutathione peroxidase level in human MCF7 cells; assay type: functional, cell-based
MCF7 [7] = experiment: Decrease in glutathione level in human MCF7 cells; assay type: functional, cell-based
MCF7 [8] = experiment: Increase in hydrogen peroxide level in human MCF7 cells; assay type: functional, cell-based
MCF7 [9] = experiment: Increase in SOD level in human MCF7 cells; assay type: functional, cell-based
MCF7 [10] = experiment: Effect on DNA level in human MCF7 cells assessed per 10 '6 cells at 2 ug/ml after 24 hrs (reference value: 6.80 +/- 0.70 ug/10^6 cells); assay type: functional
How it was run: (§1)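 After 24 h exposure of MCF-7 cells to compound at 2, 5, 10 or 20 µg/ml at 37 °C, nucleic acids were precipitated from cell homogenates. DNA was extracted and assayed by the Zhou et al. method, and RNA by a kit-derived procedure. Results given per 10⁶ cells as means ± S.E. of four experiments versus untreated control.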

MCF7 [11] = experiment: Effect on DNA level in human MCF7 cells assessed per 10 '6 cells at 5 ug/ml after 24 hrs (reference value: 6.80 +/- 0.70 ug/10^6 cells); assay type: functional; how it was run: as §1
MCF7 [12] = experiment: Effect on DNA level in human MCF7 cells assessed per 10 '6 cells at 10 ug/ml after 24 hrs (reference value: 6.80 +/- 0.70 ug/10^6 cells); assay type: functional; how it was run: as §1
MCF7 [13] = experiment: Effect on DNA level in human MCF7 cells assessed per 10 '6 cells at 20 ug/ml after 24 hrs (reference value: 6.80 +/- 0.70 ug/10^6 cells); assay type: functional; how it was run: as §1
MCF7 [14] = experiment: Effect on RNA level in human MCF7 cells assessed per 10 '6 cells at 2 ug/ml after 24 hrs (reference value: 11.50 +/- 0.70 ug/10^6 cells); assay type: functional; how it was run: as §1
MCF7 [15] = experiment: Effect on RNA level in human MCF7 cells assessed per 10 '6 cells at 5 ug/ml after 24 hrs (reference value: 11.50 +/- 0.70 ug/10^6 cells); assay type: functional; how it was run: as §1
MCF7 [16] = experiment: Effect on RNA level in human MCF7 cells assessed per 10 '6 cells at 10 ug/ml after 24 hrs (reference value: 11.50 +/- 0.70 ug/10^6 cells); assay type: functional; how it was run: as §1
MCF7 [17] = experiment: Effect on RNA level in human MCF7 cells assessed per 10 '6 cells at 20 ug/ml after 24 hrs (reference value: 11.50 +/- 0.70 ug/10^6 cells); assay type: functional; how it was run: as §1
MCF7 [18] = experiment: Decrease in DNA level in human MCF7 cells assessed per 10 '6 cells after 24 hrs relative to control; assay type: functional, cell-based; how it was run: as §1
MCF7 [19] = experiment: Decrease in RNA level in human MCF7 cells assessed per 10 '6 cells after 24 hrs relative to control; assay type: functional, cell-based; how it was run: as §1
MCF7 [20] = experiment: Antiproliferative activity against human MCF7 cells after 24 hrs by MTT assay; assay type: functional, cell-based; conditions: for IC50: MCF7, 24 h
How it was run: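 MCF-7 cells (DMEM, 10% heat-inactivated FCS, penicillin/streptomycin, 37 °C, 5% CO2) plated at 0.65 × 10⁵ cells/well and given 24 h to attach. Exposed to compound or cisplatin at 2, 5, 10 or 20 µg/ml for 24 h at 37 °C. MTT added for 4 h, formazan dissolved in DMSO, absorbance read at 570 nm. Viability taken relative to untreated cells and IC50 derived.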

MCF7 [21] = experiment: Effect on SOD level in human MCF7 cells assessed per mg protein at 2 ug/ml after 24 hrs (reference value: 27.61+/- 3.72 U/mg of protein); assay type: functional
MCF7 [22] = experiment: Effect on SOD level in human MCF7 cells assessed per mg protein at 5 ug/ml after 24 hrs (reference value: 27.61+/- 3.72 U/mg of protein); assay type: functional
MCF7 [23] = experiment: Effect on SOD level in human MCF7 cells assessed per mg protein at 10 ug/ml after 24 hrs (reference value: 27.61+/- 3.72 U/mg of protein); assay type: functional
MCF7 [24] = experiment: Effect on SOD level in human MCF7 cells assessed per mg protein at 20 ug/ml after 24 hrs (reference value: 27.61+/- 3.72 U/mg of protein); assay type: functional
MCF7 [25] = experiment: Effect on CAT level in human MCF7 cells assessed per mg protein at 2 ug/ml after 24 hrs (reference value: 7.90+/- 0.67 U/mg of protein); assay type: functional
MCF7 [26] = experiment: Effect on CAT level in human MCF7 cells assessed per mg protein at 5 ug/ml after 24 hrs (reference value: 7.90+/- 0.67 U/mg of protein); assay type: functional
MCF7 [27] = experiment: Effect on CAT level in human MCF7 cells assessed per mg protein at 10 ug/ml after 24 hrs (reference value: 7.90+/- 0.67 U/mg of protein); assay type: functional
MCF7 [28] = experiment: Effect on CAT level in human MCF7 cells assessed per mg protein at 20 ug/ml after 24 hrs (reference value: 7.90+/- 0.67 U/mg of protein); assay type: functional
MCF7 [29] = experiment: Effect on glutathione peroxidase level in human MCF7 cells assessed per mg protein at 2 ug/ml after 24 hrs (reference value: 11.20 +/- 1.36 U/mg of protein); assay type: functional
MCF7 [30] = experiment: Effect on glutathione peroxidase level in human MCF7 cells assessed per mg protein at 5 ug/ml after 24 hrs (reference value: 11.20 +/- 1.36 U/mg of protein); assay type: functional
MCF7 [31] = experiment: Effect on glutathione peroxidase level in human MCF7 cells assessed per mg protein at 10 ug/ml after 24 hrs (reference value: 11.20 +/- 1.36 U/mg of protein); assay type: functional
MCF7 [32] = experiment: Effect on glutathione peroxidase level in human MCF7 cells assessed per mg protein at 20 ug/ml after 24 hrs (reference value: 11.20 +/- 1.36 U/mg of protein); assay type: functional
MCF7 [33] = experiment: Effect on glutathione level in human MCF7 cells assessed per mg protein at 2 ug/ml by Ellman method after 24 hrs (reference value: 39.82 +/- 4.20 nmol/mg of protein); assay type: functional
MCF7 [34] = experiment: Effect on glutathione level in human MCF7 cells assessed per mg protein at 5 ug/ml by Ellman method after 24 hrs (reference value: 39.82 +/- 4.20 nmol/mg of protein); assay type: functional
MCF7 [35] = experiment: Effect on glutathione level in human MCF7 cells assessed per mg protein at 10 ug/ml by Ellman method after 24 hrs (reference value: 39.82 +/- 4.20 nmol/mg of protein); assay type: functional
MCF7 [36] = experiment: Effect on glutathione level in human MCF7 cells assessed per mg protein at 20 ug/ml by Ellman method after 24 hrs (reference value: 39.82 +/- 4.20 nmol/mg of protein); assay type: functional

Compound	Activity (MCF7 [1])	Activity (MCF7 [2])	Activity (MCF7 [3])	Activity (MCF7 [4])	Activity (MCF7 [5])	Activity (MCF7 [6])	Activity (MCF7 [7])	Activity (MCF7 [8])	Activity (MCF7 [9])	Activity (MCF7 [10])	Activity (MCF7 [11])	Activity (MCF7 [12])	Activity (MCF7 [13])	Activity (MCF7 [14])	Activity (MCF7 [15])	Activity (MCF7 [16])	Activity (MCF7 [17])	Activity (MCF7 [18])	Activity (MCF7 [19])	Activity (MCF7 [20])	also measured
Cc1nc(-n2ncc3c(S[C@@H]4O[C@H](CO)[C@@H](O)[C@H]4O)ncnc32)c2c3c(sc2n1)CCc1ccccc1-3	21.23 nmol	28.45 nmol	35.85 nmol	40.33 nmol	Dose-dependent effect	Dose-dependent effect	Dose-dependent effect	Dose-dependent effect	Dose-dependent effect	5.35 µg/10^6 cells	5.16 µg/10^6 cells	4.86 µg/10^6 cells	4.45 µg/10^6 cells	9.5 µg/10^6 cells	8.9 µg/10^6 cells	7.7 µg/10^6 cells	7.22 µg/10^6 cells	Dose-dependent effect	Dose-dependent effect	Dose-dependent effect	IC50 (MCF7 [20]): 9.4 µg/mL (≈ 17.6 µM); Activity (MCF7 [21]): 70.4 U/mg protein; Activity (MCF7 [22]): 80.2 U/mg protein; Activity (MCF7 [23]): 110 U/mg protein; Activity (MCF7 [24]): 161 U/mg protein; Activity (MCF7 [25]): 6.85 U/mg protein; Activity (MCF7 [26]): 6 U/mg protein; Activity (MCF7 [27]): 5.7 U/mg protein; Activity (MCF7 [28]): 5.35 U/mg protein; Activity (MCF7 [29]): 9 U/mg protein; Activity (MCF7 [30]): 6.6 U/mg protein; Activity (MCF7 [31]): 6 U/mg protein; Activity (MCF7 [32]): 5.4 U/mg protein; Activity (MCF7 [33]): 43.35 nmol; Activity (MCF7 [34]): 40.12 nmol; Activity (MCF7 [35]): 33.11 nmol; Activity (MCF7 [36]): 30 nmol
Cc1nc(-n2ncc3c(=S)[nH]cnc32)c2c3c(sc2n1)CCc1ccccc1-3	24.2 nmol	21.6 nmol	30.5 nmol	46.37 nmol	Dose-dependent effect	Dose-dependent effect	Dose-dependent effect	Dose-dependent effect	Dose-dependent effect	5.3 µg/10^6 cells	5 µg/10^6 cells	4.76 µg/10^6 cells	4 µg/10^6 cells	9.11 µg/10^6 cells	7.9 µg/10^6 cells	7 µg/10^6 cells	6.8 µg/10^6 cells	Dose-dependent effect	Dose-dependent effect	Dose-dependent effect	IC50 (MCF7 [20]): 8 µg/mL (≈ 19.9 µM); Activity (MCF7 [21]): 77.9 U/mg protein; Activity (MCF7 [22]): 85.4 U/mg protein; Activity (MCF7 [23]): 121 U/mg protein; Activity (MCF7 [24]): 181 U/mg protein; Activity (MCF7 [25]): 6.33 U/mg protein; Activity (MCF7 [26]): 5.36 U/mg protein; Activity (MCF7 [27]): 4.9 U/mg protein; Activity (MCF7 [28]): 4 U/mg protein; Activity (MCF7 [29]): 8.3 U/mg protein; Activity (MCF7 [30]): 7.9 U/mg protein; Activity (MCF7 [31]): 7.7 U/mg protein; Activity (MCF7 [32]): 6.82 U/mg protein; Activity (MCF7 [33]): 39.9 nmol; Activity (MCF7 [34]): 33.12 nmol; Activity (MCF7 [35]): 29.11 nmol; Activity (MCF7 [36]): 27 nmol
COCCSc1ncnc2c1cnn2-c1nc(C)nc2sc3c(c12)-c1ccccc1CC3	30.75 nmol	45.77 nmol	58.5 nmol	66.8 nmol	Dose-dependent effect	Dose-dependent effect	Dose-dependent effect	Dose-dependent effect	Dose-dependent effect	4 µg/10^6 cells	3.44 µg/10^6 cells	2.96 µg/10^6 cells	2.5 µg/10^6 cells	6.2 µg/10^6 cells	5.72 µg/10^6 cells	5.21 µg/10^6 cells	4.8 µg/10^6 cells	Dose-dependent effect	Dose-dependent effect	Dose-dependent effect	IC50 (MCF7 [20]): 4.3 µg/mL (≈ 9.34 µM); Activity (MCF7 [21]): 105 U/mg protein; Activity (MCF7 [22]): 136 U/mg protein; Activity (MCF7 [23]): 310 U/mg protein; Activity (MCF7 [24]): 310 U/mg protein; Activity (MCF7 [25]): 3.9 U/mg protein; Activity (MCF7 [26]): 3.4 U/mg protein; Activity (MCF7 [27]): 3 U/mg protein; Activity (MCF7 [28]): 2.1 U/mg protein; Activity (MCF7 [29]): 6 U/mg protein; Activity (MCF7 [30]): 5.65 U/mg protein; Activity (MCF7 [31]): 4 U/mg protein; Activity (MCF7 [32]): 2.9 U/mg protein; Activity (MCF7 [33]): 23.6 nmol; Activity (MCF7 [34]): 20.95 nmol; Activity (MCF7 [35]): 18.75 nmol; Activity (MCF7 [36]): 15.6 nmol

Reference: ChEMBL document CHEMBL1759915, “Synthesis and anticancer effects of some novel pyrazolo[3,4-d]pyrimidine derivatives by generating reactive oxygen species in human breast adenocarcinoma cells” (Eur J Med Chem, 2011)
